The values below come from ChEMBL document CHEMBL5252546, “Salutaxel, a Conjugate of Docetaxel and a Muramyl Dipeptide (MDP) Analogue, Acts as Multifunctional Prodrug That Inhibits Tumor Growth and Metastasis” (J Med Chem, 2018).

Molecules are shown by their SMILES. The source made the active and inactive calls. The calls are words filed in the database; no cut-off is given here.

A short description of data set [1]: Toxicity in BALB/c mouse xenografted with human MDA-MB-231 cells assessed as body weight loss at 10 mg/kg,iv administrated once per week for 3 weeks. It is filed as organism-based. The conditions noted are these: in vivo, 504 h.
Data set [2] can be described thus: Prodrug conversion in mouse tumor implanted with mouse 4T1 cells assessed as half life of docetaxel at 4 mg/kg,iv measured upto 72 hrs. It is filed as ADME, organism-based, Neoplasm. The settings on record: in vivo.
Data set [3] is described as follows: Clearance in rat at 4 mg/kg,iv measured upto 24 hrs. It is filed as ADME, organism-based. The settings on record: in vivo. Put shortly: (§1)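 Rats were given a single iv injection at 2, 4 or 8 mg/kg. Plasma parent drug and released docetaxel were followed over time. Cmax, Tmax, AUC, MRT, t1/2, CL and Vss were reported for males, females and all animals combined.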

The test system of data set [4] is 4T1. In words: Antitumor activity against mouse 4T1 cells implanted in BALB/c mouse assessed as decrease in lung MMP2 expression level at 5 to 20 mg/kg,iv administrated once per week for 4 weeks by western blot assay. The format is functional, organism-based. The settings on record: dose 5-20 mg/kg. Put shortly: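 4T1 fat-pad model in BALB/c mice, iv once weekly for 4 weeks; MMP9, MMP2 and NOD1 in spleen, lung and tumour by western blot, β-actin loading control; bands averaged over five mice per group, representative of two independent experiments.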

A short description of data set [5]: Drug concentration in plasma of Beagle dog assessed as docetaxel concentration at 1 to 4 mg/kg,iv measured upto 24 hrs. The settings on record: in vivo, dose 1-4 mg/kg. It is filed as ADME, organism-based, Canis lupus familiaris. In outline: (§2)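 Beagle dogs were given a single iv infusion at 1, 2 or 4 mg/kg. Plasma parent drug and released docetaxel were followed over time. Cmax, Tmax, AUC, MRT, t1/2, CL and Vss were reported by sex and for all dogs combined.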

The next data set addresses Cytochrome P450 1A2 (Homo sapiens, UniProt P05177). Description: Inhibition of CYP1A2 in human liver microsomes using probe substrate at 0.1 to 100 uM in presence of NADPH. The conditions noted are these: dose 0.1-100 µM. The format is ADME, Microsome. On the technique in general: Liver microsomes are vesicles of endoplasmic reticulum, rich in cytochrome P450 enzymes.

Data set [6] in a line: Clearance in male rat at 8 mg/kg,iv measured upto 24 hrs. It is filed as ADME, organism-based. The settings on record: in vivo. Put shortly:
as §1

Data set [7] is described as follows: Clearance in Beagle dog at 4 mg/kg,iv measured upto 24 hrs. It is filed as ADME, organism-based, Canis lupus familiaris. The settings on record: in vivo. In outline:
as §2

A short description of data set [8]: AUC (0-infinity) in rat at 4 mg/kg,iv measured upto 24 hrs. The format is ADME, organism-based. The arrangement: dose 4 mg/kg, time < 24 hrs, route iv. The conditions noted are these: in vivo. In outline:
(§3)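 Single iv dose: rats 2, 4 or 8 mg/kg by intravenous injection; Beagle dogs 1, 2 or 4 mg/kg by intravenous infusion. Plasma concentration–time data were analysed by sex and pooled. Reported parameters: Cmax, Tmax, AUC0−t, AUC0−∞, MRT0−∞, t1/2, CL, Vss, given as mean ± SD.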

The nature of data set [9]: Half life in male Beagle dog at 4 mg/kg,iv measured upto 24 hrs. The format is ADME, organism-based, Canis lupus familiaris. The conditions noted are these: in vivo.
Data set [10] in a line: Half life in Beagle dog at 2 mg/kg,iv measured upto 24 hrs. It is filed as ADME, organism-based, Canis lupus familiaris. The conditions noted are these: in vivo.
Data set [11] concerns 4T1. Description: Antitumor activity against mouse 4T1 cells implanted in BALB/c mouse assessed as decrease in spleen MDSC cells at 10 mg/kg,iv measured after 28 days (reference value: 38%). More on the design: scale not given: the % may be the effect or the level left. The settings on record: time 28 day. The format is functional.
Data set [12] can be described thus: Stability in human hepatocyte assessed as compound remaining at 3 uM incubated upto 120 mins. The format is ADME, cell-based. The settings on record: hepatocytes, 2 h.
A short description of data set [13]: AUC (0-t) in female Beagle dog at 1 mg/kg,iv measured upto 24 hrs. The format is ADME, organism-based, Canis lupus familiaris. More on the design: dose 1 mg/kg, time < 24 hrs, route iv. The settings on record: in vivo. In outline:
as §3

A short description of data set [14]: Volume of distribution at steady state in male rat at 4 mg/kg,iv measured upto 24 hrs. The settings on record: in vivo, read-out: Vdss. It is filed as ADME, organism-based.
Data set [15] in a line: MRT (0 to infinity) in female Beagle dog at 2 mg/kg,iv measured upto 24 hrs. The format is ADME, organism-based, Canis lupus familiaris. The settings on record: in vivo.
Data set [16] is described as follows: Drug excretion in rat feces at 4 mg/kg,iv measured upto 72 hrs. The settings on record: faeces, read-out: Drug excretion. It is filed as ADME, organism-based.
Data set [17] is described as follows: Clearance in male rat at 2 mg/kg,iv measured upto 24 hrs. It is filed as ADME, organism-based. The conditions noted are these: in vivo. Put shortly:
as §1

Data set [18] can be described thus: Volume of distribution at steady state in male Beagle dog at 2 mg/kg,iv measured upto 24 hrs. The format is ADME, organism-based, Canis lupus familiaris. The conditions noted are these: in vivo, read-out: Vdss.
Data set [19] in a line: Volume of distribution at steady state in female Beagle dog at 4 mg/kg,iv measured upto 24 hrs. The conditions noted are these: in vivo, read-out: Vdss. The format is ADME, organism-based, Canis lupus familiaris.
Data set [20] can be described thus: MRT (0 to infinity) in female rat at 8 mg/kg,iv measured upto 24 hrs. The settings on record: in vivo. It is filed as ADME, organism-based.
Data set [21] in a line: Drug metabolism in rat urine assessed as metabolite MDA-205 formation at 4 mg/kg,iv measured after 24 hrs. It is filed as ADME, organism-based. The settings on record: in vivo.
Data set [22] in a line: Prodrug conversion in mouse plasma implanted with mouse 4T1 cells assessed as Cmax of docetaxel at 4 mg/kg,iv measured upto 72 hrs. It is filed as ADME, organism-based. The arrangement: dose 4 mg/kg, time < 72 hrs, route iv. The conditions noted are these: in vivo.
Data set [23] can be described thus: Half life in rat at 8 mg/kg,iv measured upto 24 hrs. The format is ADME, organism-based. The conditions noted are these: in vivo.
Data set [24] relates to 4T1. In words: Antitumor activity against mouse 4T1 cells implanted in BALB/c mouse assessed as decrease in serum MMP9 level at 5.7 mg/kg,iv administrated once per week for 4 weeks by ELISA. The format is functional, organism-based.
Data set [25] can be described thus: Toxicity in BALB/c mouse xenografted with mouse 4T1 cells assessed as decrease in body weight at 5.7 mg/kg,iv administrated with doxorubicin combination once per week for 4 weeks. The conditions noted are these: in vivo, 672 h. The format is organism-based. In outline:
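4T1 mammary fat-pad model in BALB/c mice. Doxorubicin (4 mg/kg) was given alone or co-administered with the conjugate or its parent taxane, with iv saline vehicle. Readouts were body weight, tumour volume, tumour weight, lung metastatic nodules and lung metastasis score. Mean ± SEM, n = 10; ANOVA and Student's t test.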

Data set [26] in a line: Cmax in mouse tumor implanted with mouse 4T1 cells at 5.7 mg/kg,iv measured upto 72 hrs. More on the design: time < 72 hrs, dose 5.7 mg/kg, route iv. It is filed as ADME, organism-based, Neoplasm.
The subject of data set [27] is 4T1. Description: Antitumor activity against mouse 4T1 cells xenografted with BALB/c mouse assessed as decrease in lung metastasis at 5.7 mg/kg,iv administrated once per week for 4 weeks. The format is functional, organism-based. In outline: (§4)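 4T1 cells injected into mammary fat pads of BALB/c mice. Dosing iv once per week for 4 weeks, saline vehicle; single-agent arms were given alone or with the peptide component (5b or 6). Endpoints were body weight, tumour volume, tumour weight, lung metastatic nodule count and lung metastasis score. Mean ± SEM, n = 10; ANOVA and Student's t test.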

For data set [28], the system named is 4T1. In words: Antitumor activity against mouse 4T1 cells implanted in BALB/c mouse assessed as decrease in serum IL-6 level at 5.7 mg/kg,iv administrated once per week for 4 weeks in presence of MDA-205 by ELISA. It is filed as functional, organism-based. Background: In an ELISA, binding on a coated surface is turned into a signal by an enzyme label.
Data set [29] has as its system 4T1. Description: Antitumor activity against mouse 4T1 cells implanted in BALB/c mouse assessed as decrease in lung metastasis at 5.7 mg/kg,iv administrated once per week for 4 weeks in presence of compound 5b by H and E staining based assay. The format is functional, organism-based. In outline: (§5)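 BALB/c mice bearing orthotopic mammary fat pad 4T1 tumors, dosed iv weekly for 4 weeks with saline vehicle as control. Lung sections stained with hematoxylin and eosin and examined by light microscopy at 40× for metastasis, inflammatory infiltration and alveolar wall thickening.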

In data set [30] the test system is 4T1. In words: Antitumor activity against mouse 4T1 cells xenografted with BALB/c mouse assessed as inhibition of tumor growth at 5.7 mg/kg,iv in presence of compound 6 administrated once per week for 4 weeks. The settings on record: 4T1, 672 h. The format is functional. In outline:
as §4

Data set [31] in a line: Half life in mouse plasma implanted with mouse 4T1 cells at 5.7 mg/kg,iv measured upto 72 hrs. The format is ADME, organism-based.
Data set [32] can be described thus: MRT in mouse tumor implanted with mouse 4T1 cells at 5.7 mg/kg,iv measured upto 72 hrs. It is filed as ADME, organism-based, Neoplasm.
The subject of data set [33] is 4T1. Description: Antitumor activity against mouse 4T1 cells implanted in BALB/c mouse assessed as decrease in lung metastasis at 5.7 mg/kg,iv administrated once per week for 4 weeks in presence of MDA-205 by H and E staining based assay. It is filed as functional, organism-based. In outline:
as §5

Sequence of Cytochrome P450 1A2 (P05177 whole entry): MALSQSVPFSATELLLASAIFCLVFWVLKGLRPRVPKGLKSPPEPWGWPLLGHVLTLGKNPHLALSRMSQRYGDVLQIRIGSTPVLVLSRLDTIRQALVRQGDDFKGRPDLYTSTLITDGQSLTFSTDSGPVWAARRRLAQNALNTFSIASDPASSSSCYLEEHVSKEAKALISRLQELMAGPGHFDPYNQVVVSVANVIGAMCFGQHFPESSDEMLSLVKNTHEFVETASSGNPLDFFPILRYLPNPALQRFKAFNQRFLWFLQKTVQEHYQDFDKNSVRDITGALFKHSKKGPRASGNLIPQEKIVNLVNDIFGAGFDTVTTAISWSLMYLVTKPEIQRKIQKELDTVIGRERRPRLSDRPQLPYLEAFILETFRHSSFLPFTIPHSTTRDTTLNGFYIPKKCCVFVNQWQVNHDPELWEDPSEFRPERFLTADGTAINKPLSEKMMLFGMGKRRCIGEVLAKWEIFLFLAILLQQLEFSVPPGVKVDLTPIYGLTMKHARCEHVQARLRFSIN

As for `CC(=O)O[C@@]12CO[C@@H]1C[C@H](O)[C@@]1(C)C(=O)[C@H](O)C3=C(C)[C@@H](OC(=O)[C@H](OC(=O)CCC(=O)NCCCC[C@H](NC(=O)CC[C@@H](NC(=O)[C@H](C)NC(=O)/C=C/c4ccc(F)cc4Cl)C(N)=O)C(=O)O)[C@@H](NC(=O)OC(C)(C)C)c4ccccc4)C[C@@](O)([C@@H](OC(=O)c4ccccc4)[C@H]21)C3(C)C`, the Activity result is reported as “Non-Toxic” in data set [1] and 20.2% in the data set on 4T1 [11]. Moreover, the t1/2 in data set [2] was determined as 59 h. Besides, the clearance (as a rule, a measure of how efficiently the substance is removed, as volume per time) in data set [3] was determined as 4.21 mL/min/kg; in [6], 2.55 mL/min/kg; in [7], 4.28 mL/min/kg; in data set [17], 5.58 mL/min/kg. For the same compound, the result in the data set on 4T1 [4] was inactive. The Drug uptake in data set [5] was found to be 0.23%. The “inhibition (INH)” value on Cytochrome P450 1A2 is given as “Not Active”. The AUC(0-inf) (usually the area under the concentration-time curve extrapolated to infinity) in data set [8] turned out to be 16900 ng·h/mL. Further, the half-life (as a rule, how long it takes for the measured level to halve) in data set [9] is 36.6 min; in data set [10] it was 30.5 min; in data set [23] it was 18.3 min. In addition, in [12], the Stability result is recorded as “Stable”. The AUC(0-t) (in general, the area under the concentration-time curve up to a stated or last time point) at 24 h in [13] came to 1590 ng·h/mL. Moreover, the Vd is 0.073 L/kg in data set [14], 0.09 L/kg in data set [18] and 0.087 L/kg in [19]. Moreover, the MRT inf – broadly, a mean duration of stay, worked out from the concentration-time curve – was 15.2 min in data set [15] and 28.2 min in data set [20]. Also, the dose excreted at 72 h in [16] was 69.9%. In addition, the Drug metabolism entry in data set [21] is on record as “Metabolite_Detected”. For the same compound, in data set [22], the Cmax (in general, the highest concentration seen after dosing) came to 43.3 µM.
On to `CC(=O)O[C@@]12CO[C@@H]1C[C@H](O)[C@@]1(C)C(=O)[C@H](O)C3=C(C)[C@@H](OC(=O)[C@H](O)[C@@H](NC(=O)OC(C)(C)C)c4ccccc4)C[C@@](O)([C@@H](OC(=O)c4ccccc4)[C@H]21)C3(C)C` [DOCETAXEL ANHYDROUS], for which the result with 4T1 [24], in the data set with 4T1 [27], in the data set on 4T1 [28], in the data set on 4T1 [29] and in the data set on 4T1 [33] was Active. For the same compound, the Activity entry in [25] is given as “Toxic”. The same compound displayed a Cmax in [26] of 0.95 µM. Further, the inhibition in vivo – broadly, how much of the control response was suppressed – at 5.7 mg/kg with 4T1 [30] stood at 15.4%. This compound also had a half-life in [31] of 217 min. Moreover, the MRT (usually a mean duration of stay, worked out from the concentration-time curve) in data set [32] came to 73.3 h.
